Experimental data: ChEMBL document CHEMBL4190362, “Synthesis, biological evaluation and quantitative structure-active relationships of 1,3-thiazolidin-4-one derivatives. A promising chemical scaffold endowed with high antifungal potency and low cytotoxicity” (Eur J Med Chem, 2017)

Experiments:
Assay type in all cases: functional
Staphylococcus aureus = assay: Antibacterial activity against Staphylococcus aureus assessed as inhibition of microbial growth incubated for 18 to 22 hrs by broth microdilution method
Method in brief: (§1)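 Broth microdilution in Mueller-Hinton II broth following NCCLS recommendations; compounds dissolved in DMSO.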

Staphylococcus warneri = assay: Antibacterial activity against Staphylococcus warneri assessed as inhibition of microbial growth incubated for 18 to 22 hrs by broth microdilution method; method in brief: as §1
Enterococcus faecalis = assay: Antibacterial activity against Streptococcus faecalis assessed as inhibition of microbial growth incubated for 18 to 22 hrs by broth microdilution method; method in brief: as §1
Escherichia coli = assay: Antibacterial activity against Escherichia coli assessed as inhibition of microbial growth incubated for 18 to 22 hrs by broth microdilution method; method in brief: as §1
Proteus mirabilis = assay: Antibacterial activity against Proteus mirabilis assessed as inhibition of microbial growth incubated for 18 to 22 hrs by broth microdilution method; method in brief: as §1
Enterobacter = assay: Antibacterial activity against Enterobacter spp. assessed as inhibition of microbial growth incubated for 18 to 22 hrs by broth microdilution method; method in brief: as §1
Klebsiella oxytoca = assay: Antibacterial activity against Klebsiella oxytoca assessed as inhibition of microbial growth incubated for 18 to 22 hrs by broth microdilution method; method in brief: as §1
Candida albicans = assay: Antifungal activity against Candida albicans clinical isolates assessed as inhibition of microbial growth incubated for 24 hrs by broth microdilution method
Method in brief: (§2)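 Twenty-two clinical Candida isolates (8 C. albicans, 4 C. glabrata, 3 C. tropicalis, 3 C. krusei, 2 C. parapsilosis, 2 C. sake) were identified by colony morphology and biochemistry and subcultured at 35 °C for purity. Compounds were dissolved in DMSO and tested by broth microdilution in Sabouraud dextrose broth per NCCLS/CLSI/EUCAST guidance. Values are geometric mean MIC per species (µg/mL).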

Nakaseomyces glabratus = assay: Antifungal activity against Candida glabrata clinical isolates assessed as inhibition of microbial growth incubated for 24 hrs by broth microdilution method; method in brief: as §2
Candida tropicalis = assay: Antifungal activity against Candida tropicalis clinical isolates assessed as inhibition of microbial growth incubated for 24 hrs by broth microdilution method; method in brief: as §2
Pichia kudriavzevii = assay: Antifungal activity against Candida krusei clinical isolates assessed as inhibition of microbial growth incubated for 24 hrs by broth microdilution method; method in brief: as §2
Candida parapsilosis = assay: Antifungal activity against Candida parapsilosis clinical isolates assessed as inhibition of microbial growth incubated for 24 hrs by broth microdilution method; settings: Lodderomyces parapsilosis; method in brief: as §2
[Candida] sake = Antifungal activity against Candida sake clinical isolates assessed as inhibition of microbial growth incubated for 24 hrs by broth microdilution method; settings: Fermentozyma sake; method in brief: as §2

SMILES	MIC (Staphylococcus aureus) [µg/mL]	MIC (Staphylococcus warneri) [µg/mL]	MIC (Enterococcus faecalis) [µg/mL]	MIC (Escherichia coli) [µg/mL]	MIC (Proteus mirabilis) [µg/mL]	MIC (Enterobacter) [µg/mL]	MIC (Klebsiella oxytoca) [µg/mL]	MIC (Candida albicans) [µg/mL]	MIC (Nakaseomyces glabratus) [µg/mL]	MIC (Candida tropicalis) [µg/mL]	MIC (Pichia kudriavzevii) [µg/mL]	MIC (Candida parapsilosis) [µg/mL]	MIC ([Candida] sake) [µg/mL]
O=C1CS/C(=N/N=C2CCCCCCC2)N1Cc1ccccc1	≥ 256	≥ 256	≥ 256	≥ 256	≥ 256	≥ 256	≥ 256	8	8	8	8	8	8
C=CCC/C(C)=N\N=C1\SCC(=O)N1Cc1ccccc1	≥ 256	≥ 256	≥ 256	≥ 256	≥ 256	≥ 256	≥ 256	8	2	8	8	8	8
O=C1CS/C(=N/N=C\c2ccncc2)N1Cc1ccccc1	≥ 256	≥ 256	≥ 256	≥ 256	≥ 256	≥ 256	≥ 256	256	256	256	256	256	256
CCC(CC)=N/N=C1/SCC(=O)N1Cc1ccccc1	≥ 256	≥ 256	≥ 256	≥ 256	≥ 256	≥ 256	≥ 256	32	2	32	8	8	8
O=C1CS/C(=N/N=C\c2ccco2)N1Cc1ccccc1	≥ 256	≥ 256	≥ 256	≥ 256	≥ 256	≥ 256	≥ 256	8	4	8	4	4	4
CCC/C(CC)=N\N=C1\SCC(=O)N1Cc1ccccc1	≥ 256	≥ 256	≥ 256	≥ 256	≥ 256	≥ 256	≥ 256	4	4	4	4	8	8
C/C(CC(C)C)=N/N=C1/SCC(=O)N1Cc1ccccc1	≥ 256	≥ 256	≥ 256	≥ 256	≥ 256	≥ 256	≥ 256	8	8	16	16	16	16
CC1CCC(=N/N=C2/SCC(=O)N2Cc2ccccc2)CC1 (centres undefined)	≥ 256	≥ 256	≥ 256	≥ 256	≥ 256	≥ 256	≥ 256	8	8	16	16	16	16
C/C(=N/N=C1/SCC(=O)N1Cc1ccccc1)C1CCCCC1	≥ 256	≥ 256	≥ 256	≥ 256	≥ 256	≥ 256	≥ 256	8	8	8	8	8	8
O=C1CS/C(=N/N=C\c2ccc3c(c2)OCO3)N1Cc1ccccc1	≥ 256	≥ 256	≥ 256	≥ 256	≥ 256	≥ 256	≥ 256	8	8	8	8	8	8
O=C1CS/C(=N/N=C2CCCC2)N1Cc1ccccc1	≥ 256	≥ 256	≥ 256	≥ 256	≥ 256	≥ 256	≥ 256	8	8	16	16	16	16
O=C1CS/C(=N/N=C\c2cccs2)N1Cc1ccccc1	≥ 256	≥ 256	≥ 256	≥ 256	≥ 256	≥ 256	≥ 256	8	8	8	32	32	32

The remaining lines, values ahead:

MIC (Staphylococcus aureus) [µg/mL]	MIC (Staphylococcus warneri) [µg/mL]	MIC (Enterococcus faecalis) [µg/mL]	MIC (Escherichia coli) [µg/mL]	MIC (Proteus mirabilis) [µg/mL]	MIC (Enterobacter) [µg/mL]	MIC (Klebsiella oxytoca) [µg/mL]	MIC (Candida albicans) [µg/mL]	MIC (Nakaseomyces glabratus) [µg/mL]	MIC (Candida tropicalis) [µg/mL]	MIC (Pichia kudriavzevii) [µg/mL]	MIC (Candida parapsilosis) [µg/mL]	MIC ([Candida] sake) [µg/mL]	SMILES
≥ 256	≥ 256	≥ 256	≥ 256	≥ 256	≥ 256	≥ 256	2	2	2	2	2	4	O=C1CS/C(=N/N=C\c2ccccc2[N+](=O)[O-])N1Cc1ccccc1
≥ 256	≥ 256	≥ 256	≥ 256	≥ 256	≥ 256	≥ 256	256	4	128	128	128	128	C/C(=N/N=C1/SCC(=O)N1Cc1ccccc1)c1ccsc1
≥ 256	≥ 256	≥ 256	≥ 256	≥ 256	≥ 256	≥ 256	8	16	8	16	8	32	CC/C(C)=N\N=C1\SCC(=O)N1Cc1ccccc1
≥ 256	≥ 256	≥ 256	≥ 256	≥ 256	≥ 256	≥ 256	2	4	16	4	8	8	C/C(=N/N=C1/SCC(=O)N1Cc1ccccc1)c1cccs1
≥ 256	≥ 256	≥ 256	≥ 256	≥ 256	≥ 256	≥ 256	256	32	256	128	128	128	C/C(=N/N=C1/SCC(=O)N1Cc1ccccc1)c1cc2ccccc2oc1=O
≥ 256	≥ 256	≥ 256	≥ 256	≥ 256	≥ 256	≥ 256	8	2	32	8	32	8	CC(=O)c1ccc(/C(C)=N\N=C2\SCC(=O)N2Cc2ccccc2)cc1
≥ 256	≥ 256	≥ 256	≥ 256	≥ 256	≥ 256	≥ 256	8	4	16	4	32	8	C/C(=N/N=C1/SCC(=O)N1Cc1ccccc1)c1c[nH]c2ccccc12
≥ 256	≥ 256	≥ 256	≥ 256	≥ 256	≥ 256	≥ 256	8	2	32	8	32	8	C/C(=N/N=C1/SCC(=O)N1Cc1ccccc1)c1ccc(/C(C)=N\N=C2\SCC(=O)N2Cc2ccccc2)cc1
≥ 256	≥ 256	≥ 256	≥ 256	≥ 256	≥ 256	≥ 256	256	256	256	256	256	256	CC(C)=N/N=C1/SCC(=O)N1Cc1ccccc1
≥ 256	≥ 256	≥ 256	≥ 256	≥ 256	≥ 256	≥ 256	4	4	32	16	32	4	C/C(=N\N=C1\SCC(=O)N1Cc1ccccc1)c1cc2ccccc2o1
≥ 256	≥ 256	≥ 256	≥ 256	≥ 256	≥ 256	≥ 256	4	4	32	16	16	4	C/C(=N/N=C1/SCC(=O)N1Cc1ccccc1)c1cccc2ccccc12
